Laboratory results from the M2OR odorant receptor database.
Where a chain is given by its changes, count along the chain named.

Legend:
Conditions in all cases: stereoisomer not certain
O5AP2 A105T = test system: T1, O5AP2 A105T
T1 sequence (whole entry): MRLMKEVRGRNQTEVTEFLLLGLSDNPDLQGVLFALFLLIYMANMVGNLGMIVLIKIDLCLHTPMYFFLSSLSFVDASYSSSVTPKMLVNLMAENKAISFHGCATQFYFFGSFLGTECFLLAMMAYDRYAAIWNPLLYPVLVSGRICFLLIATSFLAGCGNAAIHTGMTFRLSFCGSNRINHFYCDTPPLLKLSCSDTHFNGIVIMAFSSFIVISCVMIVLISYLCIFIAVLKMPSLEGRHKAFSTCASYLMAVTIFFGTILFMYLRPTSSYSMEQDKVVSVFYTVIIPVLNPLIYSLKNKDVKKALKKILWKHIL
Summary of the method: (§1)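 Whether a receptor–molecule pair is responsive (active) rests on the original authors' judgment that its measured signal was statistically different from baseline. Pairs without that judgment are non-responsive (inactive). Sources used varied assay methods, commonly transient luciferase assays in mammalian cell lines.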

O5AU1 = test system: T2, O5AU1
T2 sequence (whole entry): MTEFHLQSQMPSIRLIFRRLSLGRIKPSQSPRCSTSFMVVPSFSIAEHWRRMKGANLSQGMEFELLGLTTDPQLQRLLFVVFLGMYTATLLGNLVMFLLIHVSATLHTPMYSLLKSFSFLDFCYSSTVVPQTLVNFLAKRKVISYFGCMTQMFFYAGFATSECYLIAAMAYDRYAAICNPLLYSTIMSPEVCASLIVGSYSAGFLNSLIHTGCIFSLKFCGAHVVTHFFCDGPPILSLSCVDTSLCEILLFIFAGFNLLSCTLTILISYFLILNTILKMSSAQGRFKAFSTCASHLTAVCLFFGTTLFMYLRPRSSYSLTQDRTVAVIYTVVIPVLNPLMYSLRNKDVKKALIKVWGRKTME
Summary of the method: as §1

O5H14 = test system: T3, O5H14
T3 sequence (whole entry): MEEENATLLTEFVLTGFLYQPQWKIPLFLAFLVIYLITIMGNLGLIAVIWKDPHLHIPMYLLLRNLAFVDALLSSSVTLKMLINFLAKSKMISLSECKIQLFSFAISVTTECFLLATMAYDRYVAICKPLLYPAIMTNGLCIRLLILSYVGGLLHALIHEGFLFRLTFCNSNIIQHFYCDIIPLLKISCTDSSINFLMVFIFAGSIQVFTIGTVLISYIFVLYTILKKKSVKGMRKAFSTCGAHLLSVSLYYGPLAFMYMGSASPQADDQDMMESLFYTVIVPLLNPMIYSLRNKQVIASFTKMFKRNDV
Summary of the method: as §1

O5H15 V108I S148T T167S = test system: T4, O5H15 V108I S148T T167S
T4 sequence (whole entry): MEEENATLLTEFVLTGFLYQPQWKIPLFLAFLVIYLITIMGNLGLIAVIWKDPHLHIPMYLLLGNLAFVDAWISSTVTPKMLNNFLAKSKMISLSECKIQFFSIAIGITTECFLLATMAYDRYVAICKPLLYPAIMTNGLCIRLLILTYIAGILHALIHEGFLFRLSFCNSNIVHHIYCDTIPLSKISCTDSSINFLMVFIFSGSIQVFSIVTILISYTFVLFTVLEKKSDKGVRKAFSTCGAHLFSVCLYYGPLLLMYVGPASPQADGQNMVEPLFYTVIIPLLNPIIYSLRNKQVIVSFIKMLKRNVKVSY
Summary of the method: as §1

O6C65 T222A = test system: T5, O6C65 T222A
T5 sequence (whole entry): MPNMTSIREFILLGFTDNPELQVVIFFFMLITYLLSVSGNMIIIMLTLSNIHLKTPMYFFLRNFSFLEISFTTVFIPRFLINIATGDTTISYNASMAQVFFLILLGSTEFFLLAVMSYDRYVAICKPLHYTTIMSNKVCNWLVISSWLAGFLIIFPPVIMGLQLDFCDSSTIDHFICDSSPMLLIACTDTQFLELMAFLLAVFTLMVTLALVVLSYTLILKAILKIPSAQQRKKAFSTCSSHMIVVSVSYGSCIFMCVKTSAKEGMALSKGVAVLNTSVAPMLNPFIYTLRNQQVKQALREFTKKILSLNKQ
Summary of the method: as §1

O6C70 L181P = test system: T6, O6C70 L181P
T6 sequence (whole entry): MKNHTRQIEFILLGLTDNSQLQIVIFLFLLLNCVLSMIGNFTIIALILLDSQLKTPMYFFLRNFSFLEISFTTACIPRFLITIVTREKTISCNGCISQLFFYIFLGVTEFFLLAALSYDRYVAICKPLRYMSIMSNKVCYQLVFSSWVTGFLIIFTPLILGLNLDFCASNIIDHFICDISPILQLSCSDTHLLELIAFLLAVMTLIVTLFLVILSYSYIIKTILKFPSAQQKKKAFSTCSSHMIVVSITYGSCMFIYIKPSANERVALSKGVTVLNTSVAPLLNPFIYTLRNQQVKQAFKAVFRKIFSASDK
Summary of the method: as §1

O7E24 S193F P242S = test system: T7, O7E24 S193F P242S
T7 sequence (whole entry): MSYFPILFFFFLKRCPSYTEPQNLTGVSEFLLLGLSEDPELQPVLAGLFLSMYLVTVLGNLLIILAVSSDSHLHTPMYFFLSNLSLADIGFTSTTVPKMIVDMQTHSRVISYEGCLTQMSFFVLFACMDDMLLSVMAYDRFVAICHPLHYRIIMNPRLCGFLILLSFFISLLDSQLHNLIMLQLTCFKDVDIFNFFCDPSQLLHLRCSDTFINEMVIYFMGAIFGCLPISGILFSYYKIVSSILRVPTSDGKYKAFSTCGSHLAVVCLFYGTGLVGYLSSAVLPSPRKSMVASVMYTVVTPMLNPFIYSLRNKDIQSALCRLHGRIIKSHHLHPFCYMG
Summary of the method: as §1

O7E24 = test system: T8, O7E24
T8 sequence (whole entry): T7 sequence (whole entry) with F193S
Summary of the method: as §1

OR10A2 (Homo sapiens) = target: T9, OR10A2 (Homo sapiens) (UniProt Q9H208)
T9 sequence (whole entry): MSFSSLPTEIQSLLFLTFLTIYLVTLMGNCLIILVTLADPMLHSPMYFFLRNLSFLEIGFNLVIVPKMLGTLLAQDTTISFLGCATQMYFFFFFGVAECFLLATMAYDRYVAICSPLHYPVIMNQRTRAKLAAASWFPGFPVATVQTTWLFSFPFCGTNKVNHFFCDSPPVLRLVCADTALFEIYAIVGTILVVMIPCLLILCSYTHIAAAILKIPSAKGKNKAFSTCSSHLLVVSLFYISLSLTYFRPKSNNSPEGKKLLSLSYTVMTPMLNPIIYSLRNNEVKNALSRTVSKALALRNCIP
Summary of the method: as §1

OR10A3 (Homo sapiens) = target: T10, OR10A3 (Homo sapiens) (UniProt P58181)
T10 sequence (whole entry): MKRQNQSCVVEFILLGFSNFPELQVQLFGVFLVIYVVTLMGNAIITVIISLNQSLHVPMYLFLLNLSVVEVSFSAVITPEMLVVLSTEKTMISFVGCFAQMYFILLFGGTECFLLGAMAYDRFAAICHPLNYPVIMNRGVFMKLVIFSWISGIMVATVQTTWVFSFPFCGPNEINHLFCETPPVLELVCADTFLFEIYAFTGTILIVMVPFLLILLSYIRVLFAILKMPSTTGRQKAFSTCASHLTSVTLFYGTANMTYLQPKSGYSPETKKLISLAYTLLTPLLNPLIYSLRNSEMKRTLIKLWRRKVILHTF
Summary of the method: as §1

OR10A4 (Homo sapiens) = target: T11, OR10A4 (Homo sapiens) (UniProt Q9H209)
T11 sequence (whole entry): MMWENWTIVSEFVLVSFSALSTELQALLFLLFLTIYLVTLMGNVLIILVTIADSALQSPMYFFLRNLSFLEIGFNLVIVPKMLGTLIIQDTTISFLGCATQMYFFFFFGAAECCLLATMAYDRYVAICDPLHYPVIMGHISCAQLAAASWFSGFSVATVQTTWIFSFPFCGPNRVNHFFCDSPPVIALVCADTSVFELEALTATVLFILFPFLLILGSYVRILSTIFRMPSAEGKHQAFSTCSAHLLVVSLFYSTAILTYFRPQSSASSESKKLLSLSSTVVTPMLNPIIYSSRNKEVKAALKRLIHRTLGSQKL
Summary of the method: as §1

OR10A5 (Homo sapiens) = target: T12, OR10A5 (Homo sapiens) (UniProt Q9H207)
T12 sequence (whole entry): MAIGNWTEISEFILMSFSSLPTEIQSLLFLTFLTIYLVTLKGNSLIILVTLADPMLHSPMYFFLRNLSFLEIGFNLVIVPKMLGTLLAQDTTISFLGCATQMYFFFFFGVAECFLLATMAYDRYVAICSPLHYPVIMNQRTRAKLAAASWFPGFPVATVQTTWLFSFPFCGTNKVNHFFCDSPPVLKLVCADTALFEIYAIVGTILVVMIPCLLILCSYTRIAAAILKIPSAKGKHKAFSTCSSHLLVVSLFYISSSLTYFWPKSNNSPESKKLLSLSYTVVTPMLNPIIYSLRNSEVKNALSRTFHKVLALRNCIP
Summary of the method: as §1

OR10A6 (Homo sapiens) = target: T13, OR10A6 (Homo sapiens) (UniProt Q8NH74)
T13 sequence (whole entry): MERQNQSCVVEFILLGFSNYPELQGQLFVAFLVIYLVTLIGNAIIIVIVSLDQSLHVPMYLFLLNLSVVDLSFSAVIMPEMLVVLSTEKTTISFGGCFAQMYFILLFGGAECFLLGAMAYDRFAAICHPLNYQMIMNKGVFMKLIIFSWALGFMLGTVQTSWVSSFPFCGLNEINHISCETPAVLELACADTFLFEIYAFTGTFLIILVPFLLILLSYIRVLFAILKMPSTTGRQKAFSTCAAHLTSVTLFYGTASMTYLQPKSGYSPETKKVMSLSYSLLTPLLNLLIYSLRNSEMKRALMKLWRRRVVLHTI
Summary of the method: as §1

OR10A7 (Homo sapiens) = target: T14, OR10A7 (Homo sapiens) (UniProt Q8NGE5)
T14 sequence (whole entry): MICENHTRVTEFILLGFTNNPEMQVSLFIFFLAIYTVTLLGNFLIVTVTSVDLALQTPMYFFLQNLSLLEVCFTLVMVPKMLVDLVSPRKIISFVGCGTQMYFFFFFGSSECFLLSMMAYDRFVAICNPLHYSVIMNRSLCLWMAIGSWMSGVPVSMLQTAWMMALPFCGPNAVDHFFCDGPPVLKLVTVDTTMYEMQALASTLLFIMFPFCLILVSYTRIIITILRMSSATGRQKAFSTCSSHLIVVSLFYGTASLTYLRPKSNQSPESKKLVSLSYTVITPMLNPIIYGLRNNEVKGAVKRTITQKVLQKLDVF
Summary of the method: as §1

OR10AD1 (Homo sapiens) = target: T15, OR10AD1 (Homo sapiens) (UniProt Q8NGE0)
T15 sequence (whole entry): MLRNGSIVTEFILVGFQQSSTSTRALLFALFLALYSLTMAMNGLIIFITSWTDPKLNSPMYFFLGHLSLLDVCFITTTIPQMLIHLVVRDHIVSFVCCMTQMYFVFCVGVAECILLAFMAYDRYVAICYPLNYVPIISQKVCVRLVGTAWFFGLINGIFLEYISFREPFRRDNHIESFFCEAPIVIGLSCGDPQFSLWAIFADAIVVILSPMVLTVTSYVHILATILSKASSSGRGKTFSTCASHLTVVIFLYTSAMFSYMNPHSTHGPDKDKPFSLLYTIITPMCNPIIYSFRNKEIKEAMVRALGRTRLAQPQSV
Summary of the method: as §1

OR10AG1 (Homo sapiens) = target: T16, OR10AG1 (Homo sapiens) (UniProt Q8NH19)
T16 sequence (whole entry): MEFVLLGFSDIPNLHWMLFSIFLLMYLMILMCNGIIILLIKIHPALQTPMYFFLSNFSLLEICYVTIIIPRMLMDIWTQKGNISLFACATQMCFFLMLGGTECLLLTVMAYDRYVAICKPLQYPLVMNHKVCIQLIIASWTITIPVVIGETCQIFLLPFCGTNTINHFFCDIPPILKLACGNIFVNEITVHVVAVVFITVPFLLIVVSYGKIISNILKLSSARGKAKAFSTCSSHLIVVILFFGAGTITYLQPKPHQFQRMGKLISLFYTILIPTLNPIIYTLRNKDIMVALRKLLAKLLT
Summary of the method: as §1

OR10C1 (Homo sapiens) = target: T17, OR10C1 (Homo sapiens) (UniProt Q96KK4)
T17 sequence (whole entry): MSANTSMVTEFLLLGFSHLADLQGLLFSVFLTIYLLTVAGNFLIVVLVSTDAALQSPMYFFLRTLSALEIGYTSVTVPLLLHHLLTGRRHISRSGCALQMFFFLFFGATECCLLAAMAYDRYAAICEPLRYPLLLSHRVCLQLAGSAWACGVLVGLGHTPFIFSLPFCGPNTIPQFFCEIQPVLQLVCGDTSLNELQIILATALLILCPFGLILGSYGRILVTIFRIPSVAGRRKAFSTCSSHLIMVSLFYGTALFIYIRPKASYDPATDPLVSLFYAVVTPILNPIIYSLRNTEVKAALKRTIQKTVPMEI
Summary of the method: as §1

OR10D3 (Homo sapiens) = target: T18, OR10D3 (Homo sapiens) (UniProt Q8NH80)
T18 sequence (whole entry): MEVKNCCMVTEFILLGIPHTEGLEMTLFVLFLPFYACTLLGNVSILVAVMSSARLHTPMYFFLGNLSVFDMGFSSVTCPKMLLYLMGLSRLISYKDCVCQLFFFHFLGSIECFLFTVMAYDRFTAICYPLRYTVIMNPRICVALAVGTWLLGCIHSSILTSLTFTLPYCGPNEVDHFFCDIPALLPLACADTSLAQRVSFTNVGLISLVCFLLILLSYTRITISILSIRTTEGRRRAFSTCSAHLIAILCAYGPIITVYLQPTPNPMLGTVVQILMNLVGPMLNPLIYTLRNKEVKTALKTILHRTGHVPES
Summary of the method: as §1

Measured: odorant receptor agonist call;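 further: active if original authors judged signal statistically different from baseline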

CC1=NC(C)C(C)S1 (configuration not stated)
inactive: O5AP2 A105T | O5AU1 | O5H14 | O5H15 V108I S148T T167S | O6C65 T222A | O6C70 L181P | O7E24 S193F P242S | O7E24 | OR10A2 (Homo sapiens) | OR10A3 (Homo sapiens) | OR10A4 (Homo sapiens) | OR10A5 (Homo sapiens) | OR10A6 (Homo sapiens) | OR10A7 (Homo sapiens) | OR10AD1 (Homo sapiens) | OR10AG1 (Homo sapiens) | OR10C1 (Homo sapiens) | OR10D3 (Homo sapiens)

CC1(C)CC(=O)CC(=O)C1
inactive: OR10A7 (Homo sapiens)

CC1=C(O)C(=O)OC1C (configuration not stated)
inactive: O5AP2 A105T | O5AU1 | O5H14 | O5H15 V108I S148T T167S | O6C65 T222A | O6C70 L181P | O7E24 S193F P242S | O7E24 | OR10A2 (Homo sapiens) | OR10A3 (Homo sapiens) | OR10A4 (Homo sapiens) | OR10A5 (Homo sapiens) | OR10A6 (Homo sapiens) | OR10A7 (Homo sapiens) | OR10AD1 (Homo sapiens) | OR10AG1 (Homo sapiens) | OR10C1 (Homo sapiens) | OR10D3 (Homo sapiens)
